Screens deposited in PubChem BioAssay by Broad Institute.
Env fusion inh = blocks HIV Env-driven cell-cell fusion. AID 651610. inhibition, % at 12.3 µM. HeLa-JRFL Env/CEM21 cell fusion, luciferase. actives 1.1% (n = 360,000);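 active = mean replicate inhibition score of at least 50 and every replicate individually at or above 50; inconclusive = only one of the two criteria met; inactive = mean below 50 and not all replicates reaching 50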;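 note: 0% = plate neutral controls and 100% = maraviroc near 300 nM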
GSIS activator = GLuc luminescence reporter in INS-1E cells, primary screen for activators of glucose-dependent secretion of insulin; actives 0.61% (n = 370,000); INS-1E GLuc reporter insulin secretion, 2-3 h; activation, % at 16.6 µM;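 active = lowest replicate activation of at least 40%, so every replicate reaches that level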;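 note: 0% = median of neutral control wells and 100% = median of IBMX positive control wells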
Rtt109 Vps75 = blocks Candida albicans Rtt109/Vps75 acetyltransferase activity; actives 0.16% (n = 330,000); inhibition, % at 34.9 µM; purified Rtt109/Vps75, ThioGlo CoA-SH fluorescence, 4 h;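 active = inhibition of at least 50% in every replicate; inconclusive = best replicate reaches 50% inhibition but some replicates fall short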
dFosB act = mouse delta FosB homodimer activation; P13346; purified delta FosB, TAMRA-CDK5 oligo fluorescence polarization; percent of positive-control signal above neutral wells; activation, % at 25 µM; actives 0.99% (n = 340,000); AID 493131;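 active = mean activation above about 17%, with every replicate also reaching it, limit read from the data, passing the limit was not always enough; inconclusive = only one of the two conditions met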
Target sequence (P13346 whole entry, looked up): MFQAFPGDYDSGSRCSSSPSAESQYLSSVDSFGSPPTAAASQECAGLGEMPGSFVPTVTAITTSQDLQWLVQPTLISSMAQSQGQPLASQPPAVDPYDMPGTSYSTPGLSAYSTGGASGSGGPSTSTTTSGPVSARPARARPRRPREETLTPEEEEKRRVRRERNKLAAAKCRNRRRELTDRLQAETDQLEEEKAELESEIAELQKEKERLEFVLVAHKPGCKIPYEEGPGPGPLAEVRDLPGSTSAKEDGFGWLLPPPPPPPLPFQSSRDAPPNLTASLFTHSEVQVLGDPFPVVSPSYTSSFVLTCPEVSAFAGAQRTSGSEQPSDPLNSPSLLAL
miR122 inh = miR-122 inhibition in Huh7 cells; Huh7 miR-122 Renilla luciferase sensor, 48 h; neutral wells = 0, positive control = 100; activation (reporter increase), % at 12.5 µM; actives 0.3% (n = 340,000);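 active = mean replicate activation score at least 90 and every replicate individually at or above 90; inconclusive = only one of the two criteria met; inactive = neither criterion met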;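 note: higher luciferase means less miR-122 activity so hits act as miR-122 inhibitors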
Cneo AK release = Cryptococcus neoformans lysis via adenylate kinase release. C. neoformans lysis, adenylate kinase release luminescence, 4 h; normalised: neutral wells 0, clomiphene wells 100. lysis activity, % at 15 µM. actives 0.2% (n = 360,000);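 active = mean lysis activity across replicates of at least 80%, whatever share of replicates individually reach that level; inactive = mean lysis activity below 80%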
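read-out = cell lysis signal | test system = log-phase Cryptococcus neoformans yeast cells | input = cells at 5 × 10^6 per mL | medium = fresh YPD growth medium | signal = luminescent adenylate kinase detection reagent | timing = 4 h at 37 °C static, read 1 h later | dosing = single dose | controls = Clomiphene as positive lysis control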
* = called active by the depositor; [ ] = dose if it differs, or a comment. Hits are enriched below; roughly 2.4% of the tested compounds scored in any of these assays.

Results for CCS(=O)(=O)c1ncc(Cl)c(C(=O)Nc2ccc(S(=O)(=O)N3CCCC(C)C3)cc2)n1 (stereo not given) ?
Env fusion inh: 57*; GSIS activator: 12; Rtt109 Vps75: 8; dFosB act: -8; miR122 inh: 5; Cneo AK release: 0

How did CC(=O)OCCNc1cc(SC(C)C)c2nonc2c1[N+](=O)[O-] do in these assays?
Env fusion inh: -35; GSIS activator: 2; Rtt109 Vps75: 3; dFosB act: -4

What do the screens show for `O=C(C[C@H]1CC[C@@H](NS(=O)(=O)c2cccc(F)c2)[C@@H](CO)O1)NCc1ccc2c(c1)OCO2`?
Env fusion inh: -10[16.7 µM]; GSIS activator: 2; Cneo AK release: 2

Results for Cc1ccc(C(C(=O)NC2CCCC2)N(C(=O)c2csnn2)C2CCCC2)o1 (stereo not given) ?
Env fusion inh: 18; GSIS activator: -15; Rtt109 Vps75: 4; dFosB act: -6; miR122 inh: -7; Cneo AK release: 0

What do the screens show for `CCC(c1nnnn1-c1ccc2c(c1)OCCO2)N1CCc2ccccc2C1` (stereo not given)?
Env fusion inh: 3; GSIS activator: 55*

What do the screens show for `COc1cc2c3nnc(-c4ccc(F)cc4)c-3cn(Cc3cccc(F)c3)c2cc1OC`?
Rtt109 Vps75: -13; dFosB act: 38*

Results for O=c1ccc(-c2ccc(S(=O)(=O)Nc3cccc([N+](=O)[O-])c3)s2)n[nH]1 ?
Env fusion inh: 3; GSIS activator: 77*; Rtt109 Vps75: 8; dFosB act: 3; miR122 inh: -1; Cneo AK release: -2

What do the screens show for `CCC(=O)Nc1ccc2c(c1)OC[C@@H](C)N(C(=O)Cc1cccnc1)C[C@@H](C)[C@H](OC)CN(C)C2=O`?
GSIS activator: 14; Cneo AK release: 0

How did CC(=O)N(C)C[C@@H]1Oc2ccc(N)cc2C(=O)N(C)C[C@@H]1C do in these assays?
GSIS activator: 11

How did COC(=O)c1c(NC(=O)CN2CCC3(O)CCCCC3C2c2ccc(OC)cc2OC)sc(C)c1C (stereo not given) do in these assays?
Env fusion inh: 66*; Rtt109 Vps75: 12; dFosB act: -12

Results for COc1cc2c(c(OCC(=O)NC(C)C)c1)C(=O)O[C@@H](C)CCCC(=O)CCCCC2 ?
Env fusion inh: 88*; GSIS activator: -4; Rtt109 Vps75: 10; dFosB act: -13; miR122 inh: -1; Cneo AK release: 1

How did O=C(OCC(=O)N1CCN(c2ccccc2)CC1)c1cccc([N+](=O)[O-])c1 do in these assays?
Env fusion inh: 71*; GSIS activator: -6; Rtt109 Vps75: 7; dFosB act: -5; Cneo AK release: -1

Results for COc1cc(/C=C2\SC(=S)N(NC(=O)c3ccc(O)cc3)C2=O)ccc1O ?
Env fusion inh: -11; GSIS activator: -23; Rtt109 Vps75: 5; dFosB act: 28*

How did COC(=O)c1ccc(NC(=O)c2ccc(CN3CCOCC3)cc2)cc1 do in these assays?
Env fusion inh: 84*; GSIS activator: 22; Rtt109 Vps75: 3; dFosB act: -7; miR122 inh: -7; Cneo AK release: -1

How did COc1ccccc1-c1ccc2c(c1)O[C@@H](CN(C)C(=O)c1cccnc1)[C@H](C)CN([C@@H](C)CO)S2(=O)=O do in these assays?
GSIS activator: 4; miR122 inh: 10[16.7 µM]; Cneo AK release: 84*

What do the screens show for `CN(C)C(=O)C[C@H]1CC[C@@H]2[C@H](COC[C@@H](O)CN2C(=O)C2CC2)O1`?
GSIS activator: 1; miR122 inh: -1[16.7 µM]; Cneo AK release: -5

How did C[C@@H]1CN([C@@H](C)CO)C(=O)c2cc(NC(=O)Nc3ccccc3)ccc2O[C@@H]1CN(C)Cc1ccc(C(=O)Nc2ccccc2N)cc1 do in these assays?
Env fusion inh: -19[16.7 µM]; GSIS activator: 8; miR122 inh: 170*[16.7 µM]; Cneo AK release: 2

Results for C[C@H]1CN([C@@H](C)CO)C(=O)c2cccc(NC(=O)c3ccc(-c4nccs4)cc3)c2O[C@H]1CN(C)Cc1ccc(C(=O)Nc2ccccc2N)cc1 ?
Env fusion inh: -13[16.7 µM]; GSIS activator: 6; miR122 inh: 5[16.7 µM]; Cneo AK release: 2

What do the screens show for `Cc1c2ccncc2cc2c1[nH]c1ccccc12`?
Env fusion inh: 27; GSIS activator: 0; Rtt109 Vps75: 19; dFosB act: 78*; miR122 inh: 2; Cneo AK release: -1

How did CC1CCC(NC(=O)CCn2ccc3cc(S(=O)(=O)N4CCCC4)ccc32)CC1 (stereo not given) do in these assays?
Env fusion inh: 73*; GSIS activator: 1; Rtt109 Vps75: 12; dFosB act: -7; miR122 inh: 11; Cneo AK release: -10

What do the screens show for `CC1(C)Cc2c(cnn2-c2ccccc2)C(NC(=O)CCCN2CCCCC2=O)C1` (stereo not given)?
Env fusion inh: 6; GSIS activator: 5; Rtt109 Vps75: -4; dFosB act: -8; miR122 inh: -2; Cneo AK release: 3

How did CC(C)CC#Cc1ccc2c(c1)O[C@@H](CN(C)C(=O)C1CCCCC1)[C@H](C)CN([C@@H](C)CO)S2(=O)=O do in these assays?
Env fusion inh: 57*[16.7 µM]; GSIS activator: 35; miR122 inh: 7[16.7 µM]; Cneo AK release: 1

What do the screens show for `COc1cccc(NC(=O)Nc2cccc(C(=O)O)c2)c1`?
Env fusion inh: 71*; GSIS activator: 2; Rtt109 Vps75: 14; dFosB act: 2; miR122 inh: -6

How did OC[C@H]1[C@H](c2ccc(-c3ccccc3)cc2)[C@@H]2CN(CCC(F)(F)F)CCCCN12 do in these assays?
GSIS activator: -19; miR122 inh: -4[16.7 µM]; Cneo AK release: 3

Results for COC(=O)C1=C(C)N(Cc2cccc(C(F)(F)F)c2)C(=NCc2cccc(C(F)(F)F)c2)NC1c1ccc(Cl)cc1 (stereo not given) ?
Env fusion inh: inconclusive; GSIS activator: 785*

How did O=C(Nc1ccc(NC(=O)c2cccs2)cc1)c1ccc2c(c1)OCO2 do in these assays?
Env fusion inh: -14; GSIS activator: 47*; Rtt109 Vps75: 0; dFosB act: inconclusive; miR122 inh: -12; Cneo AK release: 0

Results for CC(C)C#Cc1cnc2c(c1)C(=O)N([C@H](C)CO)C[C@@H](C)[C@@H](CN(C)C(=O)c1ccccc1F)O2 ?
Env fusion inh: -24[16.7 µM]; GSIS activator: -2; miR122 inh: -6[16.7 µM]; Cneo AK release: -2

What do the screens show for `Cc1cc(NC(=O)CCCN2C(=O)/C(=C\c3cccs3)SC2=S)no1`?
Env fusion inh: 3; GSIS activator: 54*; Rtt109 Vps75: 5; dFosB act: -4; miR122 inh: -1; Cneo AK release: -2

What do the screens show for `CCCCOC(=O)c1nc(Cl)c(Cl)c(N)c1Cl`?
Env fusion inh: -45; GSIS activator: 3; Rtt109 Vps75: 2; dFosB act: -3; miR122 inh: -3; Cneo AK release: 4
